Experimental data gathered from unrelated publications.
Each line is one published result; the experiments were not run side by side.
Cell line: HepG2
Read-out: cell growth or viability

| SMILES | assay | conditions | quantity | result |
| --- | --- | --- | --- | --- |
| COC1=CC(c2ccco2)=NC1=Cc1ccc(CCCCCCCCCC(C)O)[nH]1 (stereo not drawn) |  |  | IC50 | > 100 µM |
| COc1ccc(CCN2CCC(Nc3nc4ccccc4n3Cc3ccc(F)cc3)CC2)cc1 | resazurin | 10 µM, 24 h | viability | 68% |
| COC(=O)[C@]1(O)C[C@@H](O)[C@@H](O)[C@H](OC(=O)/C=C/c2ccc(O)c(O)c2)C1 | WST-1 |  | IC50 | 30.9 µM |
| COC1=CC(c2ccc[nH]2)=NC1=Cc1ccc(CCCCCCCCCCCO)[nH]1 |  |  | IC50 | 11.4 µM |
| COc1ccc2c(c1)c1c(n2CO)CN2CCc3cc(OC)c(OCC(F)(F)F)cc3C2C1 (stereo not drawn) |  | 5 µM, 24 h | viability | 102% |
| OC(c1cc(C(F)(F)F)nc2c(C(F)(F)F)cccc12)C1CCCCN1 (stereo not drawn) |  |  | IC50 | 11 µM |
| COc1ccc2c(c1)c1c(n2CO)CN2CCc3cc(OCc4ccccc4)c(OC)cc3C2C1 (stereo not drawn) |  | 20 µM, 24 h | viability | 88.9% |
| CC(C)(C)CC(C)(C)Nc1c(-c2cccnc2)nc2ncccn12 | MTT | 25 µM, 48 h | viability | 92.5% |
| N=C(N/N=C/c1ccccc1)N/N=C/c1ccccc1F | resazurin | 24 h | IC50 | 60 µM |
| COc1ccc2c(c1)c1c(n2CO)CN2CCc3cc(OC)c(OCc4ccc(F)cc4)cc3C2C1 (stereo not drawn) |  | 5 µM, 24 h | viability | 104% |
| COc1cc2[nH]c(C)c(-c3ccc(Oc4ccc(F)cc4)cc3)c(=O)c2cc1Cl | resazurin |  | IC50 | > 10 µM |
| CCc1ccc(C2=NC(=Cc3ccc(CCCCCCCCCC(C)O)[nH]3)C(OC)=C2)[nH]1 (stereo not drawn) |  |  | IC50 | 1.76 µM |
| CC1(C)CC[C@]2(C)CC[C@]3(C)[C@H]4CC=C5[C@@H](CC[C@H](O)C5(C)C)[C@]4(C)CC[C@@]3(C)[C@@H]2C1 | WST-1 |  | IC50 | 50.9 µM |
| COc1cc2[nH]c(C)c(-c3ccc(Oc4cccc(OC(F)(F)F)c4)cc3)c(=O)c2cc1Cl | resazurin |  | IC50 | > 10 µM |
| COc1ccc(-c2nc3ncccn3c2NC(C)(C)CC(C)(C)C)cc1O | MTT | 25 µM, 48 h | viability | 77.7% |
| COc1cc2c(cc1OCc1ccccc1F)C1Cc3c(n(CO)c4ccccc34)CN1CC2 (stereo not drawn) |  | 5 µM, 24 h | viability | 119% |
| CNc1cccc2cc(C(=O)Nc3ccc(C(=O)O)cc3)c(=O)[nH]c12 | CCK-8 | 10 µM, 48 h | cell death | 1.5% |
| CCCCCCn1c(-c2cccc(Cl)c2)n[nH]c1=S | resazurin | 50 µM, 24 h | viability | 92% |
| CC(C)(C)CC(C)(C)Nc1c(-c2cccc(C#N)c2)nc2ncccn12 | MTT | 25 µM, 48 h | viability | 74.5% |
| CNc1cccc2cc(C(=O)NCCc3cccc(C(=O)O)c3)c(=O)[nH]c12 | CCK-8 | 50 µM, 48 h | cell death | 15% |
| COc1cc2[nH]c(C)c(-c3ccc(Oc4ccc(C(F)(F)F)cn4)cc3)c(=O)c2cc1Cl | resazurin |  | IC50 | > 10 µM |
| N=C(N)c1ccc(OCCCCCOc2ccc(C(=N)N)cc2)cc1 | MTS | 24 h | CC50 | > 20 µM |
| CNc1cccc2cc(C(=O)NCc3ccc(C(=O)O)cc3)c(=O)[nH]c12 | CCK-8 | 10 µM, 48 h | cell death | 6.1% |
| Cc1[nH]c2ccc(Cl)cc2c(=O)c1-c1ccc(Oc2ccc(OC(F)(F)F)cc2)nc1 | resazurin |  | IC50 | > 10 µM |
